# Laboratory results reported in ChEMBL document CHEMBL1128739, “Structure-activity relationships in the 8-amino-6,7,8,9-tetrahydro-3H-benz[e]indole ring system. 2. Effects of 8-amino nitrogen substitution on serotonin receptor binding and pharmacology” (J Med Chem, 1995).
# Active and inactive are the calls of the source. The calls are words filed in the database; no cut-off is given here.
# How the values were obtained:
# D(3) dopamine receptor = D(3) dopamine receptor (Rattus norvegicus, UniProt P19020); assay: In vitro binding affinity against cloned mammalian Dopamine receptor D3 expressed in CHO cells by, using [3H]-spiperone as radioligand; format: cell-based; conditions: read-out: Ki
# Chain of D(3) dopamine receptor (P19020 whole entry): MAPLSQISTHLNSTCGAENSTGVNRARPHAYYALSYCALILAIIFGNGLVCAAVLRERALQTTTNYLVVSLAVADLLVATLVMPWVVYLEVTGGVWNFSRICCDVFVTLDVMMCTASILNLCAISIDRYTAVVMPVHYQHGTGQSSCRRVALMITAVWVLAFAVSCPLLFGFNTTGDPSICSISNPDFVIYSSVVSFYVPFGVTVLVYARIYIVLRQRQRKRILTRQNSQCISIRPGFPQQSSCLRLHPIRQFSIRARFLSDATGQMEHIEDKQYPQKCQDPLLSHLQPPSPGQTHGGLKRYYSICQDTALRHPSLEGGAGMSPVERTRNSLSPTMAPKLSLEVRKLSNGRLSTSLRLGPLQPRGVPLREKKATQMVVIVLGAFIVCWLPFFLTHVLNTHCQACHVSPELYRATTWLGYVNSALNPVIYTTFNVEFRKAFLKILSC
# D(2) dopamine receptor [1] = biological target: T1, D(2) dopamine receptor (Rattus norvegicus, UniProt P61169); assay: In vitro binding affinity against cloned mammalian Dopamine receptor D2 expressed in CHO cells using [3H]U-86170 as radioligand; format: cell-based; conditions: read-out: Ki
# T1 sequence (P61169 whole entry): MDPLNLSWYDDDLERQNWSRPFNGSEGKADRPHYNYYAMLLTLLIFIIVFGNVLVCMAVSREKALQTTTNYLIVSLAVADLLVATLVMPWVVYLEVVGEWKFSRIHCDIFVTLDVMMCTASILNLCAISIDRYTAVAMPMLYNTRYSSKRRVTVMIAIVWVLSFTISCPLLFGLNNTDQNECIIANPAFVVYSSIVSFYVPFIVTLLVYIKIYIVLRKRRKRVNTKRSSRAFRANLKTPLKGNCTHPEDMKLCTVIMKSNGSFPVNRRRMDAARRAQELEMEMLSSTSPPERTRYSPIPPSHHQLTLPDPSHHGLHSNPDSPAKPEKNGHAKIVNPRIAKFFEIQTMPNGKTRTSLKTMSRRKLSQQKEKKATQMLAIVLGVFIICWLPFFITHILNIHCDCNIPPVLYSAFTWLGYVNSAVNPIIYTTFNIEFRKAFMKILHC
# How it was run: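 Membranes from CHO cells (20-60 μg protein) in 20 mM HEPES, 10 mM MgSO4, pH 7.4. Nonspecific binding defined with excess haloperidol. 11 concentrations, each in duplicate. Incubated 1 h at room temperature, then filtered and counted. IC50 from a one-site competition fit, converted to Ki by Cheng-Prusoff.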
# Rattus norvegicus [2] = assay: The compound was tested in vivo for biochemical effect against the changes in different brain area levels of DOPA in reserpinized rat hemispheres (mainly cortex) at dose 12.5 uM/kg; Inactive; format: functional, organism-based
# How it was run: (§1)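 Male Sprague-Dawley rats (200-300 g) pretreated with reserpine 5 mg/kg sc 18 h before. Injection volume 5 mL/kg, test solutions at neutral pH. DOPA and 5-HTP in limbic system, striatum and hemispheres measured by HPLC with electrochemical detection. Dose-response curves from four to six dose levels (n = 4) per brain area.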
# Rattus norvegicus [3] = assay: The compound was tested in vivo for biochemical effect against the changes in different brain area levels of DOPA in reserpinized rat limbic system at dose 12.5 uM/kg; Partial effect; format: functional, organism-based; how it was run: as §1
# [4] = biological target: T2, 5-hydroxytryptamine receptor 1B (Homo sapiens, UniProt P28222); assay: In vitro binding affinity against cloned mammalian 5-hydroxytryptamine 1D receptor beta expressed in CHO cells, by using [3H]5-HT as radioligand; format: cell-based
# T2 sequence (P28222 whole entry): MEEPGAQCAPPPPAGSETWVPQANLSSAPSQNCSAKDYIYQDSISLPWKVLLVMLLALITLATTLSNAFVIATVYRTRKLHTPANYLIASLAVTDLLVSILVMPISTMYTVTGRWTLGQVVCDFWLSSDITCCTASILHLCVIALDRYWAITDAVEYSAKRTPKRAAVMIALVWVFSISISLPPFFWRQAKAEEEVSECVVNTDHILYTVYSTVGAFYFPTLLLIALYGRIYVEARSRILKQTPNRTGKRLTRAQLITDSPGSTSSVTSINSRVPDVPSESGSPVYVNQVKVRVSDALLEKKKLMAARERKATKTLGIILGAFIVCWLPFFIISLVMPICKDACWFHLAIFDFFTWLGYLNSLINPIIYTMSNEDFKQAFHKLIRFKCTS
# How it was run: (§2)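 Membranes from CHO cells stably expressing the cloned receptor, made by mechanical disruption in ice-cold Tris/EDTA/EGTA pH 7.4 and differential centrifugation. [3H]serotonin at 1.7 nM in 50 mM Tris, 5 mM MgCl2, 0.1% ascorbic acid, pH 7.4. 11 drug concentrations in duplicate, 1 h at room temperature protected from light, then filtration. Excess serotonin defines nonspecific binding. One-site IC50 fit, Ki by Cheng-Prusoff.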
# Rattus norvegicus [5] = assay: The compound was tested in vivo for biochemical effect against the changes in different brain area levels of DOPA in reserpinized rat corpus striatum at dose 12.5 uM/kg; Partial effect; format: functional, organism-based; how it was run: as §1
# Rattus norvegicus [6] = assay: In vivo changes in different brain area levels of 5-HTP in reserpinized rat corpus striatum.; format: functional
# How it was run: (§3)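 Male Sprague-Dawley rats (200-300 g) pretreated with reserpine 5 mg/kg sc 18 h before. Injection volume 5 mL/kg at neutral pH. Brain-region 5-HTP measured by HPLC with electrochemical detection. Dose-response curves used four to six doses, n = 4.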
# Rattus norvegicus [7] = assay: In vivo for biochemical effect against brain area levels of 5-HTP in reserpinized rat hemispheres (mainly cortex).; format: functional; how it was run: as §1
# Rattus norvegicus [8] = assay: In vivo changes in different brain area levels of 5-HTP in reserpinized rat limbic system.; format: functional; how it was run: as §3
# [9] = biological target: 5-hydroxytryptamine receptor 1D (Homo sapiens, UniProt P28221); assay: In vitro binding affinity against cloned mammalian 5-hydroxytryptamine 1D receptor alpha expressed in CHO cells, by using [3H]5-HT as radioligand; format: cell-based
# Chain of 5-hydroxytryptamine receptor 1D (P28221 whole entry): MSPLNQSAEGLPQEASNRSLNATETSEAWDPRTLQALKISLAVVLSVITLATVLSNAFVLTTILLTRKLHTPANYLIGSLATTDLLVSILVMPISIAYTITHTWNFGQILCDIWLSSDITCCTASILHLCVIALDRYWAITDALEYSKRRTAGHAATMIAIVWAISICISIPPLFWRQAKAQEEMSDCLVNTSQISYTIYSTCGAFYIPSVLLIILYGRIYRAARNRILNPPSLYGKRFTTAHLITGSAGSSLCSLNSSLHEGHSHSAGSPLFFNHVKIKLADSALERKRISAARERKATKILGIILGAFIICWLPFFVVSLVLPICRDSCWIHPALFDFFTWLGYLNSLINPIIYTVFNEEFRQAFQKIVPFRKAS
# How it was run: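 Competition binding on CHO-cell membranes (20-60 μg protein) in 50 mM Tris, 5 mM MgCl2, 0.1% ascorbic acid, pH 7.4. Nonspecific binding defined with excess serotonin. 11 drug concentrations, each in duplicate. Incubated 1 h at room temperature, protected from light, then filtered and scintillation counted. IC50 taken from a one-site fit; Ki by Cheng-Prusoff.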
# Rattus norvegicus [10] = assay: The compound was tested in vivo for biochemical effect against the changes in different brain area levels of DOPA in reserpinized rat hemispheres (mainly cortex)at dose 12.5 uM/kg; Inactive; format: functional, organism-based
# Rattus norvegicus [11] = assay: The compound was tested in vivo for biochemical effect against the changes in different brain area levels of DOPA in reserpinized rat limbic system at dose 12.5 uM/kg; Inactive; format: functional, organism-based
# Rattus norvegicus [12] = assay: The compound was tested in vivo for biochemical effect against the changes in different brain area levels of DOPA in reserpinized rat corpus striatum at dose 12.5 uM/kg; Inactive; format: functional, organism-based; how it was run: as §1
# Rattus norvegicus [13] = assay: The compound was tested in vivo for biochemical effect against the changes in different brain area levels of DOPA in reserpinized rat corpus striatum; format: functional; how it was run: as §1
# Rattus norvegicus [14] = assay: The compound was tested in vivo for biochemical effect against the changes in different brain area levels of DOPA in reserpinized rat limbic system; format: functional
# How it was run: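 Rats (male Sprague-Dawley, 200-300 g) received reserpine 5 mg/kg sc 18 h before. Injections 5 mL/kg at neutral pH. DOPA accumulation measured by HPLC with electrochemical detection as an index of DA or NE synthesis rate. Four to six dose levels, n = 4. ED50 from a sigmoidal fit.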
# Rattus norvegicus [15] = assay: The compound was tested in vivo for biochemical effect against the changes in different brain area levels of DOPA in reserpinized rat hemispheres (mainly cortex)at dose 50 uM/kg; inactive; format: functional, organism-based
# D(2) dopamine receptor [16] = biological target: T1, D(2) dopamine receptor; assay: Binding affinity rat Dopamine receptor D2 expressed in CHO-K1 cells by [3H]U-86170 displacement.; format: cell-based
# Rattus norvegicus [17] = assay: The compound was tested in vivo for biochemical effect against the changes in different brain area levels of DOPA in reserpinized rat hemispheres (mainly cortex)at dose 12.5 uM/kg; inactive; format: functional, organism-based; how it was run: as §1
# Rattus norvegicus [18] = assay: The compound was tested in vivo for biochemical effect against the changes in different brain area levels of DOPA in reserpinized rat corpus striatum at dose 12.5 uM/kg; inactive; format: functional, organism-based; how it was run: as §1
# Rattus norvegicus [19] = assay: The compound was tested in vivo for biochemical effect against the changes in different brain area levels of DOPA in reserpinized rat limbic system at dose 12.5 uM/kg; inactive; format: functional, organism-based; how it was run: as §1
# Rattus norvegicus [20] = assay: The compound was tested in vivo for biochemical effect against the changes in different brain area levels of DOPA in reserpinized rat hemispheres (mainly cortex)at doest 12.5 umol/kg; Inactive; format: functional, organism-based
# Rattus norvegicus [21] = assay: The compound was tested in vivo for biochemical effect against the changes in different brain area levels of DOPA in reserpinized rat limbic system at dose 12.5 umol/kg; Partial effect; format: functional, organism-based
# Rattus norvegicus [22] = assay: The compound was tested in vivo for biochemical effect against the changes in different brain area levels of DOPA in reserpinized rat corpus striatum at dose 12.5 umol/kg; Partial effect; format: functional, organism-based
# Rattus norvegicus [23] = assay: The compound was tested in vivo for biochemical effect against the changes in different brain area levels of DOPA in reserpinized rat hemispheres (mainly cortex)at does 50 uM/kg; Inactive; format: functional, organism-based; how it was run: as §1
# Rattus norvegicus [24] = assay: The compound was tested in vivo for biochemical effect against the changes in different brain area levels of DOPA in reserpinized rat corpus striatum at dose 50 uM/kg; Inactive; format: functional, organism-based; how it was run: as §1
# Rattus norvegicus [25] = assay: The compound was tested in vivo for biochemical effect against the changes in different brain area levels of DOPA in reserpinized rat limbic system at does 50 uM/kg; Inactive; format: functional, organism-based; how it was run: as §1
# [26] = biological target: T2, 5-hydroxytryptamine receptor 1B; assay: The compound was tested in vitro for binding affinity against cloned mammalian 5-hydroxytryptamine 1D receptor beta expressed in CHO cells, by using [3H]5-HT as radioligand; format: cell-based; parameters: concentration or dose not given beside the values; conditions: concentration not given here; how it was run: as §2
# Rattus norvegicus [27] = assay: The compound was tested in vivo for biochemical effect against the changes in different brain area levels of DOPA in reserpinized rat hemispheres (mainly cortex)at does 12.5 uM/kg; inactive; format: functional, organism-based; how it was run: as §1
Ki [4] [nM],Ki [9] [nM],Compound,Ki (D(3) dopamine receptor) [nM],Ki (D(2) dopamine receptor [1]) [nM],ED50 (Rattus norvegicus [6]) [µmol/kg],ED50 (Rattus norvegicus [7]) [µmol/kg],ED50 (Rattus norvegicus [8]) [µmol/kg],further results
119,5,CCCN(CCCCN1C(=O)CC(C)(C)CC1=O)[C@@H]1CCc2ccc3[nH]cc(C=O)c3c2C1,154,62,2.98,4.63,3.78,ED50 (Rattus norvegicus [10]): inactive; ED50 (Rattus norvegicus [11]): inactive; ED50 (Rattus norvegicus [12]): inactive
4610,192,CCCN(Cc1ccccc1)C1CCc2ccc3[nH]ccc3c2C1 (stereo not drawn),43,–,6.87,6.72,7.58,ED50 (Rattus norvegicus [13]): 8.77 µmol/kg; ED50 (Rattus norvegicus [14]): 8.1 µmol/kg; ED50 (Rattus norvegicus [15]): inactive; Ki (D(2) dopamine receptor [16]): 22 nM
14,0.9,CCCN(CCCc1ccccc1)[C@@H]1CCc2ccc3[nH]cc(C=O)c3c2C1,19,5.8,0.43,0.75,–,ED50 (Rattus norvegicus [20]): inactive; ED50 (Rattus norvegicus [21]): Weak activity; ED50 (Rattus norvegicus [22]): Weak activity
–,–,CN(C)[C@H]1CCc2ccc3[nH]cc(C=O)c3c2C1,–,250,12.1,15.3,13.1,ED50 (Rattus norvegicus [23]): inactive; ED50 (Rattus norvegicus [24]): inactive; ED50 (Rattus norvegicus [25]): inactive

Compound,Ki [4] [nM],Ki [9] [nM],Ki (D(3) dopamine receptor) [nM],Ki (D(2) dopamine receptor [1]) [nM],ED50 (Rattus norvegicus [6]) [µmol/kg],ED50 (Rattus norvegicus [7]) [µmol/kg],ED50 (Rattus norvegicus [8]) [µmol/kg],further results
CN(C)[C@@H]1CCc2ccc3[nH]cc(C=O)c3c2C1,20,–,265,13,0.95,0.56,2.9,ED50 (Rattus norvegicus [2]): inactive; ED50 (Rattus norvegicus [3]): Weak activity; ED50 (Rattus norvegicus [5]): Weak activity
CCCN(CC(C)C)[C@@H]1CCc2ccc3[nH]ccc3c2C1,219,35,18,5.7,1.23,3.59,1.8,ED50 (Rattus norvegicus [17]): inactive; ED50 (Rattus norvegicus [18]): inactive; ED50 (Rattus norvegicus [19]): inactive
C=CCN(CCC)C1CCc2ccc3[nH]ccc3c2C1 (stereo not drawn),–,35,77,–,0.18,–,–,ED50 (Rattus norvegicus [13]): 0.97 µmol/kg; inhibition [26]: < 45%; ED50 (Rattus norvegicus [27]): inactive; ED50 (Rattus norvegicus [19]): inactive; Ki (D(2) dopamine receptor [16]): 42 nM
